Source: ChEMBL document CHEMBL1255434, “Heat stress cognate 70 host protein as a potential drug target against drug resistance in hepatitis B virus” (Antimicrob Agents Chemother, 2010)
In brackets after ≈: the same amount, converted by molar mass. Activity calls are given as the source filed them. No cut-off for these calls is given here.

Assays:
[1] = system: Hepatitis B virus; assay: Antiviral activity against Hepatitis B virus infected in human HepG2(2.2.15) cells assessed as decrease in intracellular viral DNA level at 5.9 uM after 72 hrs by RT-PCR analysis; assay type: functional, organism-based
Summary of the method: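 HepG2.2.15 cells were treated at 5.9, 23.6, 94.5 and 378 μM and 1.51 mM for 72 h. Intracellular HBV DNA was measured by real-time PCR, with Hsc70 mRNA by RT-PCR in parallel. Amounts were expressed relative to untreated cells, set as 1. Dot blot was used as confirmation. Means and SD.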

[2] = Decrease in HscA70-mRNA expression in Hepatitis B virus infected in human HepG2(2.2.15) cells at 5.9 uM after 24-36 hrs by RT-PCR analysis; assay type: functional, cell-based
[3] = system: HepG2; assay: Decrease in Hsc70- mRNA expression in human liver HepG2 cells at 0.23 to 0.94 mM after 24 hrs by RT-PCR analysis; assay type: functional, cell-based
Summary of the method: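 Hsc70 mRNA by one-step SYBR Green qRT-PCR after 24 h treatment at 0.0625 or 0.25 mg/ml (0.23 and 0.94 mM), relative to untreated cells. More than 5 experiments; means and SD.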

[4] = system: Hepatitis B virus; assay: Antiviral activity against Hepatitis B virus infected in human HepG2(2.2.15) cells assessed as decrease in intracellular viral DNA level at 113 uM after 72 hrs by RT-PCR analysis in presence of entecavir; assay type: functional, organism-based
Summary of the method: (§1)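 HepG2.2.15 cells (HBV genome-transfected, MEM + 10% FBS) treated 72 h with drug alone or in two-drug combination. Entecavir 0.6 μg/ml (2.16 μM), adefovir 3 μg/ml (5.9 μM), lamivudine 3 μg/ml (13 μM), oxymatrine 30 μg/ml (113 μM). Intracellular HBV DNA by SYBR Green real-time PCR, relative to untreated. Experiment repeated twice; means and SD, Student's t test.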

[5] = Therapeutic index, ratio of CC50 for human sHepG2(2.2.15) cells to IC50 for Hepatitis B virus; assay type: cell-based; conditions: HepG2 2.2.15 cells
Summary of the method: (§2)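 CC50 from MTT assay in HepG2.2.15 cells. Therapeutic ratio taken as CC50 over the anti-HBV EC50 from the 72 h dose-response measuring intracellular HBV DNA by real-time PCR.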

[6] = system: Hepatitis B virus; assay: Antiviral activity against Hepatitis B virus infected in human HepG2(2.2.15) cells assessed as reduction in viral DNA level by RT-PCR analysis; assay type: functional, organism-based
[7] = Decrease in wild type Luc mRNA expression in human HepG2(2.2.15) cells after 24 hrs by RT-PCR analysis; assay type: functional, cell-based
Summary of the method: (§3)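 HepG2.2.15 cells transfected 24 h with luciferase reporter pLuc (pcDNA3.0 backbone), pLuc-3′UTR or pLuc-5′UTR (Hsc70 UTR chimeras). Cells split into two dishes, incubated overnight, then given drug or dilution buffer. Total RNA taken 12 h later; Luc mRNA by real-time RT-PCR. Three experiments; means and SD.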

[8] = Cytotoxicity against human HepG2(2.2.15) cells assessed as cell survival at 113 uM continuous exposure measured after 2 months; conditions: hepg2 2.2.15, 1461 h
[9] = Cytotoxicity against human HepG2(2.2.15) cells assessed as cell killing by MTT assay; assay type: cell-based; summary of the method: as §2
[10] = Decrease in Luc mRNA expression in human sHepG2(2.2.15) cells expressing pLuc-5'UTR after 24 hrs by RT-PCR analysis; assay type: functional, cell-based; conditions: HepG2 2.2.15; summary of the method: as §3
[11] = system: Hepatitis B virus; assay: Antiviral activity against drug-resistant chronic Hepatitis B virus infected patients assessed as reduction in viral DNA at 0.4 g/day, po for 12 months; assay type: functional
[12] = system: Hepatitis B virus; assay: Antiviral activity against Hepatitis B virus infected in human HepG2(2.2.15) cells assessed as reduction in viral DNA level at 113 uM continuous exposure measured after 7 months by RT-PCR analysis
[13] = Decrease in Hsc70-protein expression in Hepatitis B virus infected in human HepG2(2.2.15) cells at 1.51 mM after 24 hrs by Western blot analysis; assay type: functional, cell-based
Summary of the method: (§4)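 HepG2.2.15 cells treated 24 h at 0.4 mg/ml (1.51 mM). Western blot: RIPA lysates with PMSF and protease inhibitors, SDS-PAGE, PVDF, 5% milk/TBST block 1 h at 37°C, mouse anti-Hsc70 monoclonal, HRP secondary, ECL. Flow cytometry: rabbit anti-Hsc70 with Cy5-labelled anti-rabbit secondary. Five experiments per assay.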

[14] = system: Hepatitis B virus; assay: Antiviral activity against Hepatitis B virus infected in human HepG2(2.2.15) cells assessed as decrease in supernatant viral DNA level at 1.51 mM after 36 hrs by RT-PCR analysis; assay type: functional; design: scale not given: the % may be the effect or the level left
[15] = system: Hepatitis B virus; assay: Antiviral activity against Hepatitis B virus infected in human HepG2(2.2.15) cells assessed as reduction in viral DNA level at 23.6 uM to 1.51 mM after 72 hrs by RT-PCR analysis; assay type: functional
Summary of the method: (§5)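 Dose-response in HepG2.2.15 cells: 5.9, 23.6, 94.5 and 378 μM and 1.51 mM for 72 h. Hsc70 mRNA by qRT-PCR and intracellular HBV DNA by real-time PCR, each expressed relative to untreated cells (=1). HBV DNA also checked by dot blot. EC50 from this curve.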

[16] = Half life in human blood; assay type: ADME, tissue-based
[17] = Decrease in Luc mRNA expression in human sHepG2(2.2.15) cells expressing pLuc-3'UTR […] by RT-PCR analysis; assay type: functional, cell-based; design: scale not given: the % may be the effect or the level left; conditions: HepG2 2.2.15
[18] = system: Hepatitis B virus; assay: Antiviral activity against Hepatitis B virus infected in human HepG2(2.2.15) cells assessed as reduction in viral mRNA level at 1.51 mM for 12, 24 or 36 hrs by RT-PCR analysis; assay type: functional, organism-based
Summary of the method: (§6)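 HepG2.2.15 cells exposed to 0.4 mg/ml (1.51 mM) for 12, 24 or 36 h. Total RNA taken for HBV mRNA by one-step SYBR Green qRT-PCR; intracellular DNA isolated for HBV DNA by real-time PCR. Each value scaled to the mean of untreated cells set as 1.0. Three experiments; means and SD.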

[19] = system: Hepatitis B virus; assay: Antiviral activity against entecavir-resistant Hepatitis B virus infected in human Huh-7 cells assessed as suppression of viral replication at 1.51 mM after 24 hrs by RT-PCR analysis; assay type: functional; conditions: Huh-7, 24 h
Summary of the method: (§7)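 Huh-7 cells (10^5/well) were plated and incubated overnight. They were then transfected for 24 h with pcDNA3.1 carrying one HBV strain: Lamr (rtL180M+rtM204V), Advr (rtA181V+rtN236T) or Etvr (rtL180M+rtM204V+rtS202G). Medium was replaced with fresh medium containing 0.4 mg/ml (1.51 mM) for 24 h. Intracellular HBV DNA replicative intermediates were quantified by real-time PCR against untreated controls. Performed twice.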

[20] = system: Hepatitis B virus; assay: Antiviral activity against lamivudine-resistant Hepatitis B virus infected in human Huh-7 cells assessed as suppression of viral replication at 1.51 mM after 24 hrs by RT-PCR analysis; assay type: functional; conditions: Huh-7, 24 h; summary of the method: as §7
[21] = system: Hepatitis B virus; assay: Antiviral activity against Hepatitis B virus infected in human HepG2(2.2.15) cells assessed as reduction in viral DNA replicative intermediates at 23.6 uM to 1.51 mM after 24 hrs by RT-PCR analysis; assay type: functional
[22] = system: Hepatitis B virus; assay: Antiviral activity against Hepatitis B virus infected in human HepG2(2.2.15) cells assessed as reduction in genomic viral DNA at 23.6 uM to 1.51 mM after 24 hrs by RT-PCR analysis; assay type: functional; design: scale not given: the % may be the effect or the level left
[23] = system: Hepatitis B virus; assay: Antiviral activity against Hepatitis B virus infected in human HepG2(2.2.15) cells assessed as reduction in viral DNA level at 1.51 mM for 12, 24 or 36 hrs by RT-PCR analysis; assay type: functional, organism-based; summary of the method: as §6
[24] = system: Hepatitis B virus; assay: Antiviral activity against adefovir-resistant Hepatitis B virus infected in human Huh-7 cells assessed as suppression of viral replication at 1.51 mM after 24 hrs by RT-PCR analysis; assay type: functional; conditions: Huh-7, 24 h; summary of the method: as §7
[25] = Decrease in Hsc70- mRNA expression in Hepatitis B virus infected in human HepG2(2.2.15) cells at 1.51 mM after 72 hrs by RT-PCR analysis; assay type: functional, cell-based; summary of the method: as §5
[26] = Decrease in Hsc70- mRNA expression in Hepatitis B virus infected in human HepG2(2.2.15) cells at 1.51 mM by RT-PCR analysis; assay type: functional, cell-based; conditions: TDE = time-dependent effect
[27] = system: Hepatitis B virus; assay: Antiviral activity against Hepatitis B virus infected in human HepG2(2.2.15) cells assessed as decrease in intracellular viral DNA level at 1.51 mM after 36 hrs by RT-PCR analysis; assay type: functional; conditions: HepG2 2.2.15, 36 h
Summary of the method: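 HepG2.2.15 cells (HBV full-genome transfected HepG2) in MEM with 10% FBS, exposed to 0.4 mg/ml (1.51 mM) for 36 h. Intracellular DNA (genomic plus HBV) isolated and HBV DNA quantified by SYBR Green real-time PCR. Values were normalised to the untreated-cell mean, set as 1.0. Run 3 times; means and SD.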

[28] = Cytotoxicity against human HepG2(2.2.15) cells assessed as cell growth at 1.51 mM after 36 hrs; assay type: cell-based; conditions: hepg2 2.2.15, 36 h, 1510 µM
Summary of the method: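 HepG2.2.15 cell growth followed during 36 h exposure to 0.4 mg/ml (1.51 mM), compared with untreated cells; experiment repeated twice.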

[29] = Decrease in HscA90-mRNA expression in Hepatitis B virus infected in human HepG2(2.2.15) cells at 1.51 mM after 24 hrs by RT-PCR analysis; assay type: functional, cell-based
Summary of the method: (§8)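 HepG2.2.15 cells at 0.4 mg/ml (1.51 mM). HspA4 and Hsp90 mRNA measured as host reference genes by one-step SYBR Green qRT-PCR, alongside Hsc70 mRNA and HBV DNA.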

[30] = Decrease in HscA4-mRNA expression in Hepatitis B virus infected in human HepG2(2.2.15) cells at 1.51 mM after 24 hrs by RT-PCR analysis; assay type: functional, cell-based; summary of the method: as §8
[31] = Cytotoxicity against human HepG2(2.2.15) cells assessed as cell survival at 113 uM continuous exposure measured after 7 months; conditions: hepg2 2.2.15, 5113.5 h
[32] = system: Hepatitis B virus; assay: Antiviral activity against Hepatitis B virus infected in human HepG2(2.2.15) cells assessed as reduction in viral DNA level at 113 uM continuous exposure measured after 2 months by RT-PCR analysis
[33] = system: Hepatitis B virus; assay: Antiviral activity against Hepatitis B virus infected in human HepG2(2.2.15) cells assessed as decrease in intracellular viral DNA level at 113 uM after 72 hrs by RT-PCR analysis in presence of adefovir; assay type: functional, organism-based; summary of the method: as §1
[34] = system: HepG2 2.2.15; assay: Reduction in Hsc70 mRNA half-life in Hepatitis B virus infected in human HepG2(2.2.15) cells at 1.51 mM after 24 hrs by RT-PCR analysis; assay type: functional; conditions: HepG2 2.2.15, 24 h
Summary of the method: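 HepG2.2.15 cells treated or not with 0.4 mg/ml (1.51 mM) for 24 h, then actinomycin D 5 μg/ml added to block transcription. RNA harvested at intervals; Hsc70 mRNA by real-time RT-PCR, normalized to GAPDH. Percent remaining plotted against time to estimate T1/2. Repeated twice.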

[35] = system: Hepatitis B virus; assay: Antiviral activity against Hepatitis B virus infected in human HepG2(2.2.15) cells assessed as decrease in intracellular viral DNA level at 113 uM after 72 hrs by RT-PCR analysis; assay type: functional, organism-based; summary of the method: as §1
[36] = Decrease in Hsc70-protein expression in Hepatitis B virus infected in human HepG2(2.2.15) cells at 1.51 mM after 24 hrs by flow-cytometric assay; assay type: functional, cell-based; summary of the method: as §4

Nc1ncnc2c1ncn2CCOCP(=O)(O)O
Activity [1]: Active | Activity [2]: inactive

O=C1CCC[C@@H]2[C@H]3CCC[N+]4([O-])CCC[C@@H](CN12)[C@@H]34 (stereo partly specified) [OXYMATRINE]
Activity [3]: Active | Activity [4]: Active | selectivity ratio [5]: > 100 | EC50 [6]: 31 µg/mL (≈ 117 µM) | Activity [7]: inactive | Activity [8]: Non-toxic | MTT [9]: 3.12 mg/mL | Activity [10]: inactive | log10cfu [11]: 1.5 | Activity [12]: Active | Activity [13]: Active | Activity [14]: 60% | inhibition (INH) [15]: 43% | half-life [16]: 2.4 h | Activity [17]: 50% | Activity [18]: inactive | inhibition at 1510 µM [19]: 62% | inhibition at 1510 µM [20]: 62% | inhibition (INH) [21]: 75% | Activity [22]: 54% | Activity [23]: Active | inhibition at 1510 µM [24]: 62% | Activity [25]: inactive | Activity [26]: tde | inhibition at 1510 µM [27]: 62% | Activity [28]: Non-toxic | Activity [29]: inactive | Activity [30]: inactive | Activity [31]: Non-toxic | Activity [32]: Active | Activity [33]: Active | inhibition at 1510 µM [34]: 50% | Activity [35]: Active | Activity [36]: Active
